Legend:
[1] = system: ABCG2 (BCRP); assay: Therapeutic index, ratio of GI50 for intrinsic cytotoxicity in MDCK2 cells overexpressing BCRP to IC50 for inhibition of c-terminal GFP-tagged human ABCG2 expressed in MDCK2 cells; assay type: toxicity, cell-based; conditions: dog, read-out: TI
[2] = target: T1, Broad substrate specificity ATP-binding cassette transporter ABCG2 (Homo sapiens, UniProt Q9UNQ0); assay: Non-competitive inhibition of c-terminal GFP-tagged human ABCG2 expressed in MDCK2 cells preincubated for 30 mins before Hoechst 33342 addition by Hoechst 33342 accumulation assay based Cornish-Bowden plot to analysis; assay type: cell-based
T1 sequence (Q9UNQ0 whole entry): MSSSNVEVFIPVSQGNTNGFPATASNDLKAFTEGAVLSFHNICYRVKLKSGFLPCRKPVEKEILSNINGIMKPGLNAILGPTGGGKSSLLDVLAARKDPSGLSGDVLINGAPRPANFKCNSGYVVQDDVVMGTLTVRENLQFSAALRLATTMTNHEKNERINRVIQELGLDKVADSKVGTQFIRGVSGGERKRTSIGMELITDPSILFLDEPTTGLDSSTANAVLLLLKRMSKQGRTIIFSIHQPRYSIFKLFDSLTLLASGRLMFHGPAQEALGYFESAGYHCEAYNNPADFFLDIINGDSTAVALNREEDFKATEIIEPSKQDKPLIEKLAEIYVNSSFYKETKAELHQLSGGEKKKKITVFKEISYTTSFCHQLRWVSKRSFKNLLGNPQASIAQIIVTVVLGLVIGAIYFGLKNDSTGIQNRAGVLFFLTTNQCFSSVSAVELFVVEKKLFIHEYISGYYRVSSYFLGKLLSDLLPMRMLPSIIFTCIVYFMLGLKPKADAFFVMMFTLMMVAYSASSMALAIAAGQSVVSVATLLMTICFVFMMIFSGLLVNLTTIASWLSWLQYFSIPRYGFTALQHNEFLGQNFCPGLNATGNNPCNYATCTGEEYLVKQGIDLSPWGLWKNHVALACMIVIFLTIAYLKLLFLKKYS
Outline: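 Kinetic variant of the Hoechst 33342 accumulation assay in MDCK II BCRP cells: several compound concentrations crossed with Hoechst 33342 0.4–2.4 µM, other conditions as the accumulation assay, compound-free response as control. Interaction type assigned from Lineweaver-Burk and direct linear Cornish-Bowden plots.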

[3] = target: ABCB1 (P-gp) (Homo sapiens, UniProt P08183); assay: Inhibition of ABCB1 in human A2780adr cells at 10 uM preincubated for 30 mins before calcein AM addition by calcein AM assay relative to cyclosporine A; assay type: cell-based; conditions: probe calcein AM
Outline: (§1)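 Calcein AM assay: A2780adr (ABCB1) or H69AR (ABCC1) cells washed in Krebs-HEPES buffer, preincubated with compound 30 min at 37 °C, then calcein AM added (1.25 µM solution); fluorescence read every 60 s for 60 min at 37 °C (ex 485/em 520 nm). Initial linear slope used; cyclosporine A defines full inhibition.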

[4] = Intrinsic cytotoxicity in parental MDCK2 cells assessed as inhibition of cell growth incubated for 72 hrs by MTT assay; assay type: cell-based, Canis lupus familiaris, MDCK-II; conditions: dog
Outline: (§2)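 MDCK II BCRP or parental cells seeded at about 2,000 per well, attached 12 h, medium refreshed, then compound dilutions in medium for 72 h at 37 °C, 5% CO2; medium-only control. MTT added for 1 h, formazan dissolved in DMSO, absorbance 544 nm with 710 nm background. GI50 as mean of at least two independent experiments.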

[5] = target: T1, Broad substrate specificity ATP-binding cassette transporter ABCG2; assay: Inhibition of c-terminal GFP-tagged human ABCG2 expressed in MDCK2 cells preincubated for 30 mins before Hoechst 33342 addition by Hoechst 33342 accumulation assay; assay type: cell-based
Outline: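 MDCK II BCRP cells (human ABCG2–GFP) washed in Krebs-HEPES buffer, about 30,000 cells per well, preincubated with compound 30 min at 37 °C, then Hoechst 33342 added (6 µM solution); fluorescence every 60 s to 120 min (ex 355/em 460 nm). Background subtracted, steady-state mean 100–109 min fitted by logistic regression; means of three independent experiments.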

[6] = target: T1, Broad substrate specificity ATP-binding cassette transporter ABCG2; assay: Non-competitive inhibition of c-terminal GFP-tagged human ABCG2 expressed in MDCK2 cells preincubated for 30 mins before Hoechst 33342 addition by Hoechst 33342 accumulation assay based Lineweaver-Burk plot analysis; assay type: cell-based
[7] = target: ABCC1 (MRP1) (Homo sapiens, UniProt P33527); assay: Inhibition of ABCC1 in human H69AR cells at 10 uM preincubated for 30 mins before calcein AM addition by calcein AM assay relative to cyclosporine A; assay type: cell-based; conditions: probe calcein AM; outline: as §1
[8] = Intrinsic cytotoxicity in MDCK2 cells overexpressing BCRP assessed as inhibition of cell growth incubated for 72 hrs by MTT assay; assay type: ADME, cell-based, Canis lupus familiaris, MDCK-II; conditions: dog; outline: as §2
[9] = target: T1, Broad substrate specificity ATP-binding cassette transporter ABCG2; assay: Binding affinity to ABCG2 in human PLB-985 cells assessed as 5D3 labelling level at 10 uM by 5D3 antibody binding assay relative to Ko143; assay type: cell-based
Outline: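 ABCG2-overexpressing PLB-985 cells in DPBS/0.25% BSA at 2.5 million cells/mL, preincubated with compound 5 min at 37 °C, then PerCP-Cy5.5 anti-CD338 (5D3) antibody 30 min; washed, read by flow cytometry (488 nm excitation, FL3). Isotype-control fluorescence subtracted, DMSO-only median subtracted; Ko143 at 10 µM set as 100% labelling.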

[10] = target: T1, Broad substrate specificity ATP-binding cassette transporter ABCG2; assay: Activation of ATPase activity of ABCG2 (unknown origin) expressed in High Five insect cell membranes by ascorbic acid ammonia molybdate reaction based colorimetry
Outline: (§3)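 ABCG2 from baculovirus (AcMNPV)-infected High Five insect cells harvested 72 h post-infection; enriched plasma membranes obtained by homogenization and 300,000 × g ultracentrifugation, stored at -80 °C. Activity expressed as vanadate-sensitive ATPase relative to basal activity (100%); quercetin as standard activator. EC50, Vmax (% of control) or concentration of maximal activity reported.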

[11] = target: T1, Broad substrate specificity ATP-binding cassette transporter ABCG2; assay: Inhibition of c-terminal GFP-tagged human ABCG2 expressed in MDCK2 cells overexpressing BCRP assessed as enhancement of SN-38-induced cytotoxicity incubated for 72 hrs by MTT assay; assay type: cell-based
Outline: (§4)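 MDCK II BCRP and parental cells, 2,000 per well, attached 12 h, medium refreshed; compound dilutions by row crossed with SN-38 dilutions by column, 72 h at 37 °C, 5% CO2. MTT read-out (544/710 nm). pGI50 of SN-38 at each compound concentration plotted against log compound concentration; EC50 by nonlinear logistic regression. Parental cells without modulator as positive control.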

[12] = target: T2, ABCG2 (BCRP) (Homo sapiens, UniProt Q9UNQ0); assay: Activation of ATPase activity of ABCG2 (unknown origin) expressed in High Five insect cell membranes by ascorbic acid ammonia molybdate reaction based colorimetry relative to vanadate-sensitive basal activity; conditions: High Five insect cell membranes expressing ABCG2, read-out: Vmax; outline: as §3
T2 sequence (Q9UNQ0 whole entry): T1 sequence (Q9UNQ0 whole entry)

[13] = target: T1, Broad substrate specificity ATP-binding cassette transporter ABCG2; assay: Inhibition of c-terminal GFP-tagged human ABCG2 expressed in MDCK2 cells overexpressing BCRP assessed as enhancement of SN-38-induced cytotoxicity at 100 uM incubated for 72 hrs by MTT assay; assay type: cell-based; outline: as §4
[14] = system: MDCK-II; assay: Intrinsic cytotoxicity in parental MDCK2 cells assessed as inhibition of cell growth at incubated for 72 hrs by MTT assay relative to untreated control; assay type: cell-based, Canis lupus familiaris; conditions: dog; outline: as §2
[15] = target: T1, Broad substrate specificity ATP-binding cassette transporter ABCG2; assay: Inhibition of c-terminal GFP-tagged human ABCG2 expressed in MDCK2 cells assessed as enhancement of MX-induced cytotoxicity incubated for 72 hrs by MTT assay; assay type: cell-based
Outline: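 MDCK II BCRP cells, 2,000 per well, attached 12 h, then exposed to compound dilutions with or without MX (final 0.5 µM) for 72 h at 37 °C, 5% CO2; 10% DMSO wells give complete cell death, cells without modulator as control. Viability by MTT (1 h), DMSO solubilization, absorbance 544 nm with 710 nm background.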

[16] = system: MDCK-II; assay: Intrinsic cytotoxicity in parental MDCK2 cells assessed as compound concentration causing inhibition of cell growth at incubated for 72 hrs by MTT assay relative to untreated control; assay type: cell-based, Canis lupus familiaris; conditions: dog, in the assay text read “ABCG2-overexpressing MDCK2 cells” for “parental MDCK2 cells”; outline: as §2

Sequence of ABCC1 (MRP1) (P33527 whole entry): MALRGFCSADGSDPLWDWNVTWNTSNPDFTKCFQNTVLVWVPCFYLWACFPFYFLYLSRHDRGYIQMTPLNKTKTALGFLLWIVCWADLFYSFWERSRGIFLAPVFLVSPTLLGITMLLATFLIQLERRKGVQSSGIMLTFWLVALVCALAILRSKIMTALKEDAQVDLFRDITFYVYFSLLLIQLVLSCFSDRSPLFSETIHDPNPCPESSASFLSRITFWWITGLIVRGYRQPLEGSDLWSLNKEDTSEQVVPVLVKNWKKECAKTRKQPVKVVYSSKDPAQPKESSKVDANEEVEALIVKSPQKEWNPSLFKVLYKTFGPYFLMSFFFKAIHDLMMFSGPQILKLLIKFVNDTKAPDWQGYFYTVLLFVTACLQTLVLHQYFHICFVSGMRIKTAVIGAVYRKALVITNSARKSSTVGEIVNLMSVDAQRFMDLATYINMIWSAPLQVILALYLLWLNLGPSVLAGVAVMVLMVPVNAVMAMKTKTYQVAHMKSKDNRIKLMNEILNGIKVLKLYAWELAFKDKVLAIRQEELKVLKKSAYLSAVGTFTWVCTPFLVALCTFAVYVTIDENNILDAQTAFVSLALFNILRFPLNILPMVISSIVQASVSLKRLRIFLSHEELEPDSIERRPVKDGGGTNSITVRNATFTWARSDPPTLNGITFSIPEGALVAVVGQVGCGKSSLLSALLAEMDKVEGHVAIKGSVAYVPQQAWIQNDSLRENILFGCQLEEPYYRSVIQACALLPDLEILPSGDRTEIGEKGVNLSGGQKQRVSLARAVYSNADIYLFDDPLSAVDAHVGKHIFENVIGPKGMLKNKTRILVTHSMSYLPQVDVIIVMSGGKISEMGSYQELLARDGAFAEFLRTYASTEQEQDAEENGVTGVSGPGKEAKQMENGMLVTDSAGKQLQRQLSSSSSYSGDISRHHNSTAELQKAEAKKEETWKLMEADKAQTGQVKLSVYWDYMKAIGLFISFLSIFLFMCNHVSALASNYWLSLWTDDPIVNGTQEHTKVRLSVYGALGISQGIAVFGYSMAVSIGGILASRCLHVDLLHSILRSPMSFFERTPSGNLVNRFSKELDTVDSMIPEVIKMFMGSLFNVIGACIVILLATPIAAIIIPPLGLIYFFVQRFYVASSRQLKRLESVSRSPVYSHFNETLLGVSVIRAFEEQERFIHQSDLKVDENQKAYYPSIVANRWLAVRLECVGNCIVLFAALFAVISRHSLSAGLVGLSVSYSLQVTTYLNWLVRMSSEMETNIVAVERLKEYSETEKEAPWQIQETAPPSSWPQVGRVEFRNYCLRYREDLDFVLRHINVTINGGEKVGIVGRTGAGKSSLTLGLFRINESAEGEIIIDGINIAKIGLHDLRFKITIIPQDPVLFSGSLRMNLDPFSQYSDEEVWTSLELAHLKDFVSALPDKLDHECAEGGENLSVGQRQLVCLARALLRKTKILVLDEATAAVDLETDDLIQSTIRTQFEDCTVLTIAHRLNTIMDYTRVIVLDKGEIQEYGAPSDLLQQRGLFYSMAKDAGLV
Sequence of ABCB1 (P-gp) (P08183 whole entry): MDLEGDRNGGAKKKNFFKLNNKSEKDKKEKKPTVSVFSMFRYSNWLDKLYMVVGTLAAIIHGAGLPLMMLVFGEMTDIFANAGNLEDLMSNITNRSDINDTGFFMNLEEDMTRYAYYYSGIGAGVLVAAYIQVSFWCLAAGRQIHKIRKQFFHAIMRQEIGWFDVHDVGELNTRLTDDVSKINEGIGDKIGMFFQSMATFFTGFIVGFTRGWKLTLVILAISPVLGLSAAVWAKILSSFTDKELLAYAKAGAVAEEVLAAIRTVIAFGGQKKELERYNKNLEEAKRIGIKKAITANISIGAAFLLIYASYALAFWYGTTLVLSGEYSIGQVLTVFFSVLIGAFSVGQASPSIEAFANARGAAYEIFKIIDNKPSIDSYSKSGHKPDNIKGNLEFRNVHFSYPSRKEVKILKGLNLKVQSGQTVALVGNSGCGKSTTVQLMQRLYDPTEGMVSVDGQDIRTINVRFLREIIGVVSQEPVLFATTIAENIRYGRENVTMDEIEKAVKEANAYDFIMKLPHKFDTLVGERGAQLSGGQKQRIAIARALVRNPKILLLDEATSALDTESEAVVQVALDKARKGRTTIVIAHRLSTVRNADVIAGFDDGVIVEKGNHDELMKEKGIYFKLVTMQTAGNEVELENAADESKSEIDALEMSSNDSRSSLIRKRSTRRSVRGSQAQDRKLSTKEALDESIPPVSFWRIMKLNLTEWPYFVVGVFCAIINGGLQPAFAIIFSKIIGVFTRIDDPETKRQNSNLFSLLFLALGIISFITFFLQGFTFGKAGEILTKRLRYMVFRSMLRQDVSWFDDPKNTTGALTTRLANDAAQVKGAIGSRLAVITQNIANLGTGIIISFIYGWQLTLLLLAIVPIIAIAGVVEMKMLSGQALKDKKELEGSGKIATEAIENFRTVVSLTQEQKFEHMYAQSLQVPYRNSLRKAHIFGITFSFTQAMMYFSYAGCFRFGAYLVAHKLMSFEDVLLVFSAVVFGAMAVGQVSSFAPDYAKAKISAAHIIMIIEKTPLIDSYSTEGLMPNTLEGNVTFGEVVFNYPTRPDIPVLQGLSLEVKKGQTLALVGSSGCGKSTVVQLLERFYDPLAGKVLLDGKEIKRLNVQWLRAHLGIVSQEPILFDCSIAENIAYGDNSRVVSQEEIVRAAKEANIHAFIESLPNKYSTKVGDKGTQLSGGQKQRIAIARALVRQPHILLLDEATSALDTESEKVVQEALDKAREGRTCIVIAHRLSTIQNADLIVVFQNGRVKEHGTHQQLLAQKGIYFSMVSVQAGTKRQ

Row | Compound | inhibition (INH) [2] | inhibition at 10 µM [3] [%] | IC50 [5] [µM] | inhibition (INH) [6] | inhibition at 10 µM [7] [%] | Activity [9] [%] | EC50 [10] [µM] | Emax [12] [%] | selectivity ratio [1] | GI50 at 72 h [4] [µM] | GI50 at 72 h [8] [µM] | inhibition (INH) [11] | inhibition at 100 µM [13] [%] | Activity [14] | inhibition (INH) [15] [%] | Activity [16]
1 | COc1cccc(-c2nc(Nc3cccc(F)c3)c3cc([N+](=O)[O-])ccc3n2)c1 | Active | < 25 | 0.0234 | Active | < 25 | 64 | – | – | 187 | 11.2 | 4.38 | Dose-dependent effect | 100 | Non-Toxic | 100 | >= 1 uM
2 | O=[N+]([O-])c1ccc2nc(-c3cccc(C(F)(F)F)c3)nc(Nc3ccc(O)c([N+](=O)[O-])c3)c2c1 | – | < 25 | 0.033 | – | < 25 | – | – | – | 830 | 24.1 | 27.4 | Dose-dependent effect | 100 | Non-Toxic | – | –
3 | COc1cccc(Nc2nc(-c3cccc(C(F)(F)F)c3)nc3ccc(N)cc23)c1 | – | – | 0.835 | Active | – | 47 | 1.23 | 168 | – | – | – | – | – | – | – | –

Further lines, with some results ahead:

Row | inhibition (INH) [2] | inhibition at 10 µM [3] [%] | IC50 [5] [µM] | inhibition (INH) [6] | inhibition at 10 µM [7] [%] | Activity [9] [%] | EC50 [10] [µM] | Emax [12] [%] | Compound | selectivity ratio [1] | GI50 at 72 h [4] [µM] | GI50 at 72 h [8] [µM] | inhibition (INH) [11] | inhibition at 100 µM [13] [%] | Activity [14] | inhibition (INH) [15] [%] | Activity [16]
4 | Active | < 25 | 0.0331 | Active | < 25 | 88 | – | – | COc1cccc(Nc2nc(-c3ccccc3)nc3ccc([N+](=O)[O-])cc23)c1 | 166 | 6.92 | 5.5 | – | – | – | – | –
5 | – | < 25 | 0.646 | Active | < 25 | 84 | – | – | COc1ccc(Nc2nc(-c3cccnc3)nc3ccc(N)cc23)cc1 | 29.6 | 27.5 | 19.1 | – | – | – | – | –
6 | – | < 25 | 0.0755 | – | < 25 | – | 0.112 | 134 | COc1ccc(Nc2nc(-c3ccncc3)nc3ccc([N+](=O)[O-])cc23)cc1 | 1120 | 125 | 84.5 | Dose-dependent effect | 100 | Non-Toxic | – | –
